Experimental data collected from several papers.
Compare with care: the assays were run in different laboratories.
SLC6A3: Sodium-dependent dopamine transporter (SLC6A3, Homo sapiens, UniProt Q01959)
PDE10A: cAMP and cAMP-inhibited cGMP 3',5'-cyclic phosphodiesterase 10A (PDE10A, Homo sapiens, UniProt Q9Y233)

Cc1cc(O)c(-c2ccc([C@@H](C)CN(C)C)cc2)c2c1[nH]c(=O)c1sccc12  inhibition (Serine/threonine-protein kinase D1 (PRKD1, Homo sapiens, UniProt Q15139); enzyme activity, inhibitor; 0.1 µM): -0.107%
N#CC[C@@]12C[C@@H]1[C@@H](n1cnc3c(NCc4cccc(Cl)c4)nc(C#Cc4ccc(Cl)s4)nc31)[C@H](O)[C@@H]2O  inhibition (SLC6A3; ligand displacement, radioligand; 10 µM): 89%
c1ccc(-c2cccc(Cc3ncnc4ccccc34)c2)cc1  inhibition (PDE10A; enzyme activity, inhibitor, FP; 0.1 µM): 0%
N#CC[C@@]12C[C@@H]1[C@@H](n1cnc3c(Nc4ccccc4)nc(C#Cc4ccc(Cl)s4)nc31)[C@H](O)[C@@H]2O  inhibition (SLC6A3; ligand displacement, radioligand; 10 µM): 18%
NC/C(=C\F)COc1cccc(Cn2c(=S)[nH]c(=O)c3[nH]cnc32)c1  inhibition (Sodium- and chloride-dependent GABA transporter 1 (Slc6a1, Rattus norvegicus, UniProt P23978); ligand displacement, radioligand; 10 µM): < 50%
COc1ccc2nccc(Cc3cccc(-c4cnn(C5COC5)c4)c3)c2c1  inhibition (PDE10A; enzyme activity, inhibitor, FP; 0.1 µM): 3%
C#Cc1cc(-c2cc(Nc3nc(N[C@@H](C)c4ccc(F)cn4)ncc3Cl)n[nH]2)ccc1C=O  inhibition (Mitogen-activated protein kinase 15 (MAPK15, Homo sapiens, UniProt Q8TD08); enzyme activity, inhibitor; 0.2 µM): 11.5%
CCOC(=O)[C@@]12C[C@@H]1[C@@H](n1cnc3c(NCCCCCc4ccccc4)nc(C#Cc4ccccc4)nc31)[C@H](O)[C@@H]2O  inhibition (SLC6A3; transporter uptake, inhibitor, radiometric; HEK293; 10 µM): 9%
COc1ccc(Cc2nccc3cc(C4COC4)ccc23)cc1OC  inhibition (PDE10A; enzyme activity, inhibitor, FP; 0.1 µM): 0%
